Results taken from ChEMBL document CHEMBL2331406, “In vitro activity of scorpiand-like azamacrocycle derivatives in promastigotes and intracellular amastigotes of Leishmania infantum and Leishmania braziliensis” (Eur J Med Chem, 2013).
The source made the active and inactive calls. The rule behind the calls is not given here.

Tests used:
[1] = Selectivity index, ratio of IC50 for mouse J774.2 cells to IC50 for promastigote form of Leishmania braziliensis MHOM/BR/1975/M2904; assay type: toxicity; conditions: J774.2 cells, read-out: Ratio IC50
[2] = system: Leishmania infantum; assay: Inhibition of promastigote form Leishmania infantum MCAN/ES/2001/UCM-10 Fe-SOD at 5 uM by NBT reduction assay relative to control
Outline: (§1)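 Promastigotes sonicated in sucrose/Tris-HCl/EDTA buffer, pH 7.8, and centrifuged. Protein precipitating at 35–85% ammonium sulphate desalted into 20 mM potassium phosphate with 1 mM EDTA, pH 7.8. Protein measured by Bradford. Fe-SOD activity read spectrophotometrically as inhibition of NBT reduction by superoxide, with compounds at 0.1–50. IC50 by linear regression of Kc values; three determinations; Newman-Keuls test vs control homogenate.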

[3] = system: Leishmania infantum; assay: Antileishmanial activity against promastigote form of Leishmania infantum MCAN/ES/2001/UCM-10 assessed as disorganized cytoplasm at IC25 concentration after 96 hrs by […] electron microscopic analysis relative to control; assay type: functional, organism-based
Outline: (§2)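 Promastigotes at 5 × 10^5 cells/mL in MTL medium with compound at IC25 for 96 h. Ultrastructure examined by transmission electron microscopy against untreated control parasites.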

[4] = system: Leishmania infantum; assay: Antileishmanial activity against promastigote form of Leishmania infantum MCAN/ES/2001/UCM-10 assessed as corrugated cytoplasmic membrane at IC25 concentration after 96 hrs by […] electron microscopic analysis; assay type: functional, organism-based; outline: as §2
[5] = system: Leishmania infantum; assay: Antileishmanial activity against promastigote form of Leishmania infantum MCAN/ES/2001/UCM-10 assessed as high electro density at IC25 concentration after 96 hrs by […] electron microscopic analysis; assay type: functional, organism-based; outline: as §2
[6] = system: Leishmania infantum; assay: Antileishmanial activity against promastigote form of Leishmania infantum MCAN/ES/2001/UCM-10 assessed as change in lactate metabolite production at IC25 concentration after 96 hrs by H1-NMR analysis; assay type: functional
Outline: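 Promastigote cultures, initial 5 × 10^5 cells/mL, given the IC25 of compound; controls left untreated. Incubated 96 h at 28 °C, then centrifuged at 400g for 10 min. Excreted metabolites in the medium identified by 1H NMR spectra and compared with untreated control.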

[7] = system: Leishmania infantum; assay: Antileishmanial activity against promastigote form of Leishmania infantum MCAN/ES/2001/UCM-10 assessed as swollen mitochondria at IC25 concentration after 96 hrs by […] electron microscopic analysis relative to control; assay type: functional, organism-based; outline: as §2
[8] = system: Leishmania infantum; assay: Antileishmanial activity against promastigote form of Leishmania infantum MCAN/ES/2001/UCM-10 assessed as cytoplasmic membrane disruption at IC25 concentration after 96 hrs by […] electron microscopic analysis relative to control; assay type: functional, organism-based; outline: as §2
[9] = system: Leishmania braziliensis MHOM/BR/75/M2904; assay: Inhibition of promastigote form Leishmania braziliensis MHOM/BR/1975/M2904 Fe-SOD at 12.5 uM by NBT reduction assay relative to control; outline: as §1
[10] = system: Leishmania infantum; assay: Antileishmanial activity against promastigote form of Leishmania infantum MCAN/ES/2001/UCM-10 assessed as swollen kinetoplast at IC25 concentration after 96 hrs by […] electron microscopic analysis relative to control; assay type: functional, organism-based; outline: as §2
[11] = system: Leishmania infantum; assay: Antileishmanial activity against promastigote form of Leishmania infantum MCAN/ES/2001/UCM-10 assessed as size reduction at IC25 concentration after 96 hrs by […] electron microscopic analysis; assay type: functional, organism-based; outline: as §2
[12] = system: Leishmania braziliensis; assay: Antileishmanial activity against promastigote form of Leishmania braziliensis MHOM/BR/1975/M2904 assessed as disorganized flagellar pocket at IC25 concentration after 96 hrs by MET microscopic analysis; assay type: functional; conditions: MHOM/BR/75/M2904; outline: as §2
[13] = system: Leishmania braziliensis; assay: Antileishmanial activity against promastigote form of Leishmania braziliensis MHOM/BR/1975/M2904 assessed as disorganized flagellum at IC25 concentration after 96 hrs by MET microscopic analysis; assay type: functional; conditions: MHOM/BR/75/M2904; outline: as §2
[14] = system: Leishmania braziliensis; assay: Antileishmanial activity against promastigote form of Leishmania braziliensis MHOM/BR/1975/M2904 assessed as structural disruptions at IC25 concentration after 96 hrs by MET microscopic analysis; assay type: functional; conditions: MHOM/BR/75/M2904; outline: as §2
[15] = system: Leishmania braziliensis; assay: Antileishmanial activity against promastigote form of Leishmania braziliensis MHOM/BR/1975/M2904 assessed as small vacuoles at IC25 concentration after 96 hrs by MET microscopic analysis; assay type: functional; conditions: MHOM/BR/75/M2904; outline: as §2
[16] = system: Leishmania braziliensis; assay: Antileishmanial activity against promastigote form of Leishmania braziliensis MHOM/BR/1975/M2904 assessed as nuclear alterations at IC25 concentration after 96 hrs by MET microscopic analysis; assay type: functional; conditions: MHOM/BR/75/M2904; outline: as §2
[17] = system: Leishmania braziliensis; assay: Antileishmanial activity against promastigote form of Leishmania braziliensis MHOM/BR/1975/M2904 assessed as lipid natured cytoplasm at IC25 concentration after 96 hrs by MET microscopic analysis; assay type: functional; conditions: MHOM/BR/75/M2904; outline: as §2
[18] = system: Leishmania infantum; assay: Antileishmanial activity against promastigote form of Leishmania infantum MCAN/ES/2001/UCM-10 assessed as mortality at IC25 concentration after 96 hrs by […] electron microscopic analysis; assay type: functional, organism-based; outline: as §2
[19] = system: Leishmania braziliensis; assay: Antileishmanial activity against promastigote form of Leishmania braziliensis MHOM/BR/1975/M2904 assessed as swollen parasites at IC25 concentration after 96 hrs by MET microscopic analysis; assay type: functional; conditions: MHOM/BR/75/M2904; outline: as §2
[20] = system: Leishmania braziliensis; assay: Antileishmanial activity against promastigote form of Leishmania braziliensis MHOM/BR/1975/M2904 assessed as empty vacuoles at IC25 concentration after 96 hrs by MET microscopic analysis; assay type: functional; conditions: MHOM/BR/75/M2904; outline: as §2
[21] = system: Leishmania braziliensis; assay: Antileishmanial activity against promastigote form of Leishmania braziliensis MHOM/BR/1975/M2904 assessed as structural alterations at IC25 concentration after 96 hrs by MET microscopic analysis; assay type: functional; conditions: MHOM/BR/75/M2904; outline: as §2
[22] = system: Leishmania infantum; assay: Antileishmanial activity against promastigote form of Leishmania infantum MCAN/ES/2001/UCM-10 assessed as vacuoles in cytoplasm at IC25 concentration after 96 hrs by […] electron microscopic analysis relative to control; assay type: functional, organism-based; outline: as §2
[23] = system: Leishmania infantum; assay: Antileishmanial activity against promastigote form of Leishmania infantum MCAN/ES/2001/UCM-10 assessed as death-like aspect vesicles at IC25 concentration after 96 hrs by […] electron microscopic analysis relative to control; assay type: functional, organism-based; outline: as §2

| Compound | selectivity ratio [1] | Activity [4] | Activity [5] | Activity [6] | Activity [7] | Activity [10] | Activity [11] | further results |
| --- | --- | --- | --- | --- | --- | --- | --- | --- |
| Br.NCCN1CCNCc2cccc(n2)CNCC1 | 19.6 | – | – | – | – | – | – | – |
| Cl.c1cncc(CNCCN2CCNCc3cccc(n3)CNCC2)c1 | 20.3 | Active | Active | -38% | Active | Active | Active | inhibition [2]: 100%; Activity [3]: Active; Activity [8]: Active; inhibition [9]: 100% |
| Cl.c1ccc(CNCCN2CCNCc3cccc(n3)CNCC2)nc1 | 22.5 | – | – | 13% | – | – | – | Activity [12]: Active; Activity [13]: Active; Activity [14]: Active; Activity [15]: Active; Activity [16]: inactive; Activity [17]: Active; Activity [18]: Active; Activity [19]: Active; Activity [20]: Active |
| Cl.c1cc2nc(c1)CNCCN(CCNCc1cccc3ccccc13)CCNC2 | 29.7 | Active | Active | -44% | Active | Active | Active | Activity [21]: inactive; Activity [22]: Active; Activity [23]: Active |
